# Measured values published in ChEMBL document CHEMBL1629690, “Development of hexadecyloxypropyl tenofovir (CMX157) for treatment of infection caused by wild-type and nucleoside/nucleotide-resistant HIV” (Antimicrob Agents Chemother, 2010).
# Experiments:
# [1] = tested on: Human immunodeficiency virus 1; experiment: Antiviral activity against HIV1 isolate 215 harboring reverse transcriptase D67N/K70E mutant gene by phenosense assay relative to wild type; type: functional
# Method in brief: (§1)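 PhenoSense HIV recombinant virus assay: patient-derived HIV-1 with major NRTI resistance mutations tested against increasing drug concentrations to give inhibition curves. EC50 is the concentration giving 50% inhibition. Fold change is the test recombinant EC50 divided by the EC50 of a drug-sensitive wild-type reference virus. Panel of 30 NRTI-resistant isolates plus two wild-type viruses.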
# [2] = tested on: Human immunodeficiency virus 1; experiment: Antiviral activity against HIV1 isolate 201 harboring reverse transcriptase M41L/L210W/T215Y mutant gene by phenosense assay relative to wild type; type: functional; method in brief: as §1
# [3] = tested on: Human immunodeficiency virus 1; experiment: Antiviral activity against HIV1 isolate 201 harboring reverse transcriptase M41L/L210W/T215Y mutant gene by phenosense assay; type: functional, organism-based; details: Human immunodeficiency virus 1, isolate 201
# Method in brief: (§2)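 Recombinant-virus PhenoSense HIV assay run on a panel of 30 NRTI-resistant HIV-1 mutants and two wild-type viruses. Each virus is tested across increasing drug concentrations to give an inhibition curve and EC50. Fold change is the test recombinant EC50 divided by the EC50 of the drug-sensitive wild-type reference virus.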
# [4] = tested on: Human immunodeficiency virus 1; experiment: Antiviral activity against HIV1 isolate 069 harboring reverse transcriptase D67E/T69SSG/V75M/M184V/L210W/T215Y mutant gene by phenosense assay; type: functional, organism-based; details: Human immunodeficiency virus 1, isolate 069; method in brief: as §2
# [5] = tested on: Human immunodeficiency virus 1; experiment: Antiviral activity against HIV1 isolate 200 harboring reverse transcriptase M41L/L210W/T215Y mutant gene by phenosense assay relative to wild type; type: functional; method in brief: as §2
# [6] = tested on: Human immunodeficiency virus 1; experiment: Antiviral activity against HIV1 isolate 188 harboring reverse transcriptase T215Y/M184V mutant gene by phenosense assay; type: functional, organism-based; details: Human immunodeficiency virus 1, isolate 188; method in brief: as §2
# [7] = tested on: Human immunodeficiency virus 1; experiment: Antiviral activity against HIV1 isolate 215 harboring reverse transcriptase D67N/K70E mutant gene by phenosense assay; type: functional, organism-based; details: Human immunodeficiency virus 1, isolate 215; method in brief: as §1
# [8] = tested on: Human immunodeficiency virus 1; experiment: Antiviral activity against HIV1 isolate 212 harboring reverse transcriptase L210W/T215Y mutant gene by phenosense assay relative to wild type; type: functional; method in brief: as §1
# [9] = tested on: Human immunodeficiency virus 1; experiment: Antiviral activity against HIV1 isolate 212 harboring reverse transcriptase L210W/T215Y mutant gene by phenosense assay; type: functional, organism-based; details: Human immunodeficiency virus 1, isolate 212; method in brief: as §1
# [10] = tested on: Human immunodeficiency virus 1; experiment: Antiviral activity against HIV1 isolate 066 harboring reverse transcriptase 184V mutant gene by phenosense assay relative to wild type; type: functional; method in brief: as §2
# [11] = tested on: Human immunodeficiency virus 1; experiment: Antiviral activity against HIV1 isolate 060 harboring reverse transcriptase M41L/D67N/K70R/L210W/T215Y/K219E mutant gene by phenosense assay relative to wild type; type: functional; method in brief: as §2
# [12] = tested on: Human immunodeficiency virus 1; experiment: Antiviral activity against HIV1 isolate 211 harboring reverse transcriptase D67N/K70R/T215F/K219E/M184V mutant gene by phenosense assay; type: functional, organism-based; details: Human immunodeficiency virus 1, isolate 211; method in brief: as §1
# [13] = tested on: Human immunodeficiency virus 1; experiment: Antiviral activity against HIV1 isolate 069 harboring reverse transcriptase D67E/T69SSG/V75M/M184V/L210W/T215Y mutant gene by phenosense assay relative to wild type; type: functional; method in brief: as §2
# [14] = tested on: Human immunodeficiency virus 1; experiment: Antiviral activity against HIV1 isolate 067 harboring reverse transcriptase A62V/D67G/T69SVG/V75I/T215I mutant gene by phenosense assay relative to wild type; type: functional; method in brief: as §2
# [15] = tested on: Human immunodeficiency virus 1; experiment: Antiviral activity against HIV1 isolate 192 harboring reverse transcriptase M41L/T215Y mutant gene by phenosense assay; type: functional, organism-based; details: Human immunodeficiency virus 1, isolate 192; method in brief: as §2
# [16] = tested on: Human immunodeficiency virus 1; experiment: Antiviral activity against HIV1 isolate 203 harboring reverse transcriptase M41L/L210W/T215Y/M184V mutant gene by phenosense assay relative to wild type; type: functional; method in brief: as §1
# [17] = tested on: Human immunodeficiency virus 1; experiment: Antiviral activity against HIV1 isolate 066 harboring reverse transcriptase 184V mutant gene by phenosense assay; type: functional, organism-based; details: Human immunodeficiency virus 1, isolate 066; method in brief: as §2
# [18] = tested on: Human immunodeficiency virus 1; experiment: Antiviral activity against HIV1 isolate 194 harboring reverse transcriptase M41L/T215Y/M184V mutant gene by phenosense assay relative to wild type; type: functional; method in brief: as §2
# [19] = tested on: Human immunodeficiency virus 1; experiment: Antiviral activity against HIV1 isolate 174 harboring reverse transcriptase M184V mutant gene obtained as site-directed mutant of NL4-3 by phenosense assay relative to wild type; type: functional; method in brief: as §2
# [20] = tested on: Human immunodeficiency virus 1; experiment: Antiviral activity against HIV1 isolate 185 harboring reverse transcriptase T215Y mutant gene by phenosense assay; type: functional, organism-based; details: Human immunodeficiency virus 1, isolate 185; method in brief: as §2
# [21] = tested on: Human immunodeficiency virus 1; experiment: Antiviral activity against HIV1 isolate 061 harboring reverse transcriptase M41L/D67N/K70R/M184V/L210W/T215Y/K219E mutant gene by phenosense assay; type: functional, organism-based; details: Human immunodeficiency virus 1, isolate 061; method in brief: as §2
# [22] = tested on: Human immunodeficiency virus 1; experiment: Antiviral activity against HIV1 isolate 157 harboring reverse transcriptase L74V/M184V mutant gene by phenosense assay relative to wild type; type: functional; method in brief: as §2
# [23] = tested on: Human immunodeficiency virus 1; experiment: Antiviral activity against HIV1 isolate 056 expressing wild type reverse transcriptase gene by phenosense assay; type: functional, organism-based; details: Human immunodeficiency virus 1, isolate 056
# Method in brief: (§3)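 In the PhenoSense recombinant virus assay, virus was tested against increasing drug concentrations. EC50 came from the inhibition curve and was compared with a drug-sensitive reference virus.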
# [24] = tested on: Human immunodeficiency virus 1; experiment: Antiviral activity against HIV1 isolate 162 harboring reverse transcriptase A62V/V75I/F77L/Y115F/F116Y/Q151M/M184V mutant gene by phenosense assay; type: functional, organism-based; details: Human immunodeficiency virus 1, isolate 162; method in brief: as §2
# [25] = tested on: Human immunodeficiency virus 1; experiment: Antiviral activity against HIV1 isolate 060 harboring reverse transcriptase M41L/D67N/K70R/L210W/T215Y/K219E mutant gene by phenosense assay; type: functional, organism-based; details: Human immunodeficiency virus 1, isolate 060; method in brief: as §2
# [26] = tested on: Human immunodeficiency virus 1; experiment: Antiviral activity against HIV1 isolate 180 harboring reverse transcriptase K65R mutant gene obtained as site-directed mutant of NL4-3 by phenosense assay; type: functional, organism-based; details: Human immunodeficiency virus 1, isolate 180; method in brief: as §2
# [27] = tested on: Human immunodeficiency virus 1; experiment: Antiviral activity against HIV1 isolate 200 harboring reverse transcriptase M41L/L210W/T215Y mutant gene by phenosense assay; type: functional, organism-based; details: Human immunodeficiency virus 1, isolate 200; method in brief: as §2
# [28] = tested on: Human immunodeficiency virus 1; experiment: Antiviral activity against HIV1 isolate 204 harboring reverse transcriptase M41L/L210W/T215Y/M184V mutant gene by phenosense assay relative to wild type; type: functional; method in brief: as §1
# [29] = tested on: Human immunodeficiency virus 1; experiment: Antiviral activity against HIV1 isolate 206 harboring reverse transcriptase D67N/K70R mutant gene by phenosense assay relative to wild type; type: functional; method in brief: as §1
# [30] = tested on: Human immunodeficiency virus 1; experiment: Antiviral activity against HIV1 isolate 204 harboring reverse transcriptase M41L/L210W/T215Y/M184V mutant gene by phenosense assay; type: functional, organism-based; details: Human immunodeficiency virus 1, isolate 204; method in brief: as §1
# [31] = tested on: Human immunodeficiency virus 1; experiment: Antiviral activity against HIV1 isolate 220 harboring reverse transcriptase K70E/M184V mutant gene by phenosense assay relative to wild type; type: functional; method in brief: as §1
# [32] = tested on: Human immunodeficiency virus 1; experiment: Antiviral activity against HIV1 isolate 153 harboring reverse transcriptase L74V mutant gene by phenosense assay; type: functional, organism-based; details: Human immunodeficiency virus 1, isolate 153; method in brief: as §2
# [33] = tested on: Human immunodeficiency virus 1; experiment: Antiviral activity against HIV1 isolate 185 harboring reverse transcriptase T215Y mutant gene by phenosense assay relative to wild type; type: functional; method in brief: as §2
# [34] = tested on: Human immunodeficiency virus 1; experiment: Antiviral activity against HIV1 isolate 188 harboring reverse transcriptase T215Y/M184V mutant gene by phenosense assay relative to wild type; type: functional; method in brief: as §2
# [35] = tested on: Human immunodeficiency virus 1; experiment: Antiviral activity against HIV1 isolate 057 expressing wild type reverse transcriptase gene by phenosense assay; type: functional, organism-based; details: Human immunodeficiency virus 1, isolate 057; method in brief: as §3
# [36] = tested on: Human immunodeficiency virus 1; experiment: Antiviral activity against HIV1 isolate 166 harboring reverse transcriptase L74V mutant gene obtained as site-directed mutant of NL4-3 by phenosense assay; type: functional, organism-based; details: Human immunodeficiency virus 1, isolate 166; method in brief: as §2
Compound,fold change (FC) [1],fold change (FC) [2],EC50 [3] [µM],EC50 [4] [µM],fold change (FC) [5],EC50 [6] [µM],EC50 [7] [µM],fold change (FC) [8],EC50 [9] [µM],fold change (FC) [10],fold change (FC) [11],EC50 [12] [µM],fold change (FC) [13],fold change (FC) [14],EC50 [15] [µM],fold change (FC) [16],EC50 [17] [µM],fold change (FC) [18],fold change (FC) [19],EC50 [20] [µM],further results
Nc1nc(NC2CC2)c2ncn([C@H]3C=C[C@@H](CO)C3)c2n1 [ABACAVIR],1.4,2.4,4.2,47,2.8,7.6,2.4,2.1,3.6,2.7,4.7,7.7,26,18,3.4,4.6,4.8,5.4,2.6,3.7,EC50 [21]: 22 µM; fold change (FC) [22]: 5.2; EC50 [23]: 1.5 µM; EC50 [24]: > 52 µM; EC50 [25]: 11 µM; EC50 [26]: 4.6 µM; EC50 [27]: 5 µM; fold change (FC) [28]: 5; fold change (FC) [29]: 1.4; EC50 [30]: 8.9 µM; fold change (FC) [31]: 5.9; EC50 [32]: 3.4 µM; fold change (FC) [33]: 2.1; fold change (FC) [34]: 4.3; EC50 [35]: 1.7 µM; EC50 [36]: 3.3 µM
O=c1[nH]cnc2c1ncn2[C@H]1CC[C@@H](CO)O1 [DIDANOSINE],1.4,1.1,5.9,24,1.4,7.9,7.7,1,5.5,1.4,1.5,8.7,4.4,4,6.3,1.5,7.6,1.8,1.2,6.3,EC50 [21]: 12 µM; fold change (FC) [22]: 2; EC50 [23]: 5.5 µM; EC50 [24]: 58 µM; EC50 [25]: 8.9 µM; EC50 [26]: 11 µM; EC50 [27]: 7.5 µM; fold change (FC) [28]: 1.6; fold change (FC) [29]: 1.2; EC50 [30]: 8.6 µM; fold change (FC) [31]: 1.8; EC50 [32]: 8.9 µM; fold change (FC) [33]: 1.1; fold change (FC) [34]: 1.4; EC50 [35]: 5.6 µM; EC50 [36]: 8.1 µM
